In PMC7891373 (Clinical Pharmacology in Drug Development, 2020):
Read-outs that look alike come from different tables or passages of the source. Marks after values point to notes of the source that are not given here.

How the values were obtained:
[1] = cited from earlier work
CYP2C9 = settings: in vitro; cited from earlier work
CYP2C8 = settings: in vitro; cited from earlier work
[2] = assay type: in vivo, human; settings: single oral dose, fasted; for AUC / AUC(0-t) / half-life / Tmax: male, human, plasma, po; for AUC: AUC0‐∞; for AUC(0-t): AUClast, AUC24h; for Tmax: n=24, median (min-max)
Method in brief: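 Healthy Japanese men aged 20–45 y with BMI 18.5 to <30.0 kg/m2, in an open-label randomized 2-period crossover. The 25-mg cohort was split into tablet→capsule and capsule→tablet sequences of 12, each a single fasted oral dose, with a washout of at least 28 days. Venous blood was drawn predose and 0.25–24 h post-dose. Plasma test compound was measured by validated LC-MS/MS (LLOQ 10.0 ng/mL). Parameters came from individual concentration-time profiles (AUClast = AUC24h), giving tablet/capsule geometric mean ratios.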

[3] = Safety and tolerability assessment in the phase 1 study; assay type: in vivo, human; settings: single oral dose 25 or 50 mg, tablet and capsule
Method in brief: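 Healthy Japanese men received single fasted oral 25- or 50-mg tablet and capsule doses in a crossover design, confined at the site around each dose. The safety set was all subjects given at least 1 dose. Adverse events were assessed by clinical interview, physical examination, 12-lead ECG and routine laboratory tests from start of treatment to end of follow-up. Each was coded by MedDRA 17.0 (Japanese) and graded for severity, seriousness and causality.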

## Cc1nc(Cl)c(-c2noc(-c3cc(O)c(O)c([N+](=O)[O-])c3)n2)c(C)c1Cl [BIA 9–1079]
[1]; not assessed in this study
  half-life of metabolite: short

## Cc1c(Cl)c(C)[n+]([O-])c(Cl)c1-c1noc(-c2cc(OS(=O)(=O)O)c(O)c([N+](=O)[O-])c2)n1 [BIA 9–1103]
[1]; especially following repeated dosing
  half-life of metabolite: relatively long

## Cc1c(Cl)c(C)[n+]([O-])c(Cl)c1-c1noc(-c2cc(O)c(O)c([N+](=O)[O-])c2)n1 [Opicapone]
CYP2C9
  CYP2C9 inhibition: weak, reversible inhibitor
CYP2C8
  CYP2C8 inhibition: weak, reversible inhibitor
[2]; 25 mg, opicapone 25 mg tablet, n=23, mean ± SD
  AUC: 2530 ± 581 ng·h/mL
[2]; 25 mg, opicapone 25 mg tablet, n=24, mean ± SD
  AUC(0-t): 2480 ± 586 ng·h/mL
[2]; 25 mg, t1/2, opicapone 25 mg tablet, n=23, mean ± SD
  half-life: 43.7 ± 10.4 min
[2]; 25 mg, opicapone 25 mg tablet
  Tmax: 2 h
[2]; 50 mg, opicapone 50 mg capsule, n=23, mean ± SD
  AUC: 4210 ± 1620 ng·h/mL
[2]; 50 mg, opicapone 50 mg capsule, n=24, mean ± SD
  AUC(0-t): 4080 ± 1650 ng·h/mL
[2]; 50 mg, t1/2, opicapone 50 mg capsule, n=23, mean ± SD
  half-life: 70.8 ± 28.6 min
[2]; 50 mg, opicapone 50 mg capsule
  Tmax: 2 h
[2]; opicapone 25 mg capsule, n=24, mean ± SD
  CL/F: 12.9 ± 5.31 L/h
[2]; opicapone 25 mg tablet, n=23, mean ± SD
  CL/F: 10.6 ± 3.50 ^b L/h
[2]; opicapone 25 mg, n=24
  Geometric Mean Ratio (Tablets/Capsules) of AUC0‐∞: 1.19
  Geometric Mean Ratio (Tablets/Capsules) of AUClast: 1.18
  Geometric Mean Ratio (Tablets/Capsules) of Cmax: 1.24
[2]; opicapone 50 mg capsule, n=23, mean ± SD
  CL/F: 13.6 ± 5.09 ^b L/h
[2]; opicapone 50 mg tablet, n=23, mean ± SD
  CL/F: 10.4 ± 3.20 L/h
[2]; opicapone 50 mg, n=23
  Geometric Mean Ratio (Tablets/Capsules) of AUC0‐∞: 1.27
[2]; opicapone 50 mg, n=24
  Geometric Mean Ratio (Tablets/Capsules) of AUClast: 1.28
  Geometric Mean Ratio (Tablets/Capsules) of Cmax: 1.42
[3]; any group, study period
  Serious adverse events: no serious adverse events
[3]; healthy Japanese subjects
  Tolerability: well tolerated
